ChEMBL document CHEMBL1132421, “N-[2,2-dimethyl-3-(N-(4-cyanobenzoyl)amino)nonanoyl]-L-phenylalanine ethyl ester as a stable ester-type inhibitor of chymotrypsin-like serine proteases: structural requirements for potent inhibition of alpha-chymotrypsin” (J Med Chem, 1999)

Target: T1, Cathepsin G (Homo sapiens, UniProt P08311)
T1 sequence (P08311 whole entry): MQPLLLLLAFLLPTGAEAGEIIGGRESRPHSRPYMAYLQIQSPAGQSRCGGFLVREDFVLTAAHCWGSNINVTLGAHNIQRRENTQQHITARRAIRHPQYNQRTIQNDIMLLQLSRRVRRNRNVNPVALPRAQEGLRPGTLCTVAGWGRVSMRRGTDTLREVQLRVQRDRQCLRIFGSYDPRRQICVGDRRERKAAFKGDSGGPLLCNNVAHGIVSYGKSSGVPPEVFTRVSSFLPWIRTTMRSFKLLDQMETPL
Assay: Compound was tested by chromogenic assay for the inhibition of serine proteases like Human cathepsin G
Details: not given

SMILES	IC50 [nM]
CCCCCCC(NC(=O)c1ccc(C#N)cc1)C(C)(C)C(=O)N[C@@H](Cc1ccccc1)C(=O)OC (stereo not given in full)	1500
CCCCCCCCC(NC(=O)c1ccc(C#N)cc1)C(C)(C)C(=O)N[C@@H](Cc1ccccc1)C(=O)OCC (stereo not given in full)	6600

Target: T2, Chymotrypsinogen A (Bos taurus, UniProt P00766)
Assay: In vitro inhibition of bovine alpha chymotrypsin.
Details: not given
Summary of the method: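 Bovine pancreatic α-chymotrypsin (type I-S, 47 ng/mL) with N-succinyl-Ala-Ala-Pro-Phe-pNA (1.5 mM) in 50 mM HEPES pH 7.4 containing 0.1 mM NaCl, across a range of inhibitor concentrations. Incubated 120 min at 37 °C, then A405 read. IC50 taken from dose-inhibition curves, in triplicate. Chymostatin served as control.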

SMILES	IC50 [nM]
CC(C)(C(=O)OC(=O)C(C)(C)C(CCc1ccccc1)NC(=O)c1ccc(C#N)cc1)C(CCc1ccccc1)NC(=O)c1ccc(C#N)cc1 (stereo not given)	2.1
CCCCCCC(NC(=O)OC(C)(C)C)C(C)(C)C(=O)N[C@@H](Cc1ccccc1)C(=O)OCC (stereo not given in full)	1000
CCOC(=O)[C@H](Cc1ccccc1)NC(=O)C(C)(C)C(CC)NC(=O)c1ccc(C#N)cc1 (stereo not given in full)	3400
CCCCC(NC(=O)c1ccc(C#N)cc1)C(C)(C)C(=O)N[C@@H](Cc1ccccc1)C(=O)OCC (stereo not given in full)	27000
CCCCCCC(NC(=O)c1ccc(C#N)cc1)C(C)(C)C(=O)N[C@@H](Cc1ccccc1)C(=O)OC (stereo not given in full)	1100
CCCCCCC(NC(=O)c1ccc(C#N)cc1)C(C)(C)C(=O)N[C@@H](Cc1ccccc1)C(=O)OC(C)C (stereo not given in full)	86
CCCCCCCCC(NC(=O)c1ccc(C#N)cc1)C(C)(C)C(=O)N[C@@H](Cc1ccccc1)C(=O)OCC (stereo not given in full)	8600
CCCCCCC(NC(=O)c1ccc(C#N)cc1)C(C)(C)C(=O)N[C@@H](Cc1ccccc1)C(=O)OCCC (stereo not given in full)	230
CCCCCCCCCCCCC(NC(=O)c1ccc(C#N)cc1)C(C)(C)C(=O)N[C@@H](Cc1ccccc1)C(=O)OCC (stereo not given in full)	4200
CCCCCCC(NC(=O)c1ccc(C#N)cc1)C(C)(C)C(=O)N[C@@H](Cc1ccccc1)C(=O)OC(C)(C)C (stereo not given in full)	73000
CCOC(=O)[C@H](Cc1ccccc1)NC(=O)C(C)(C)C(NC(=O)c1ccc(C#N)cc1)C(C)C (stereo not given in full)	2200
CCCCCCC(NC(=O)c1ccc(C#N)cc1)C(C)(C)C(=O)N[C@@H](Cc1ccccc1)C(=O)OCc1ccccc1 (stereo not given in full)	230000
CCCCCCC(NC(=O)c1ccco1)C(C)(C)C(=O)N[C@@H](Cc1ccccc1)C(=O)OCC (stereo not given in full)	12000
CCCCCCC(NC(=O)c1ccccc1)C(C)(C)C(=O)N[C@@H](Cc1ccccc1)C(=O)OCC (stereo not given in full)	17000
CCOC(=O)[C@H](Cc1ccccc1)NC(=O)C(C)(C)C(CCc1ccccc1)NC(=O)c1ccc(C#N)cc1 (stereo not given in full)	250
CCCCCCC(NC(=O)c1ccc(C#N)cc1)C(C)(C)C(=O)N[C@@H](Cc1ccccc1)C(=O)OCC (stereo in doubt; 3)	2.6
CCCCCCC(NC(=O)c1ccc(C#N)cc1)C(C)(C)C(=O)N[C@@H](Cc1ccccc1)C(=O)OCC (stereo in doubt; 3-F)	1.6
CCCCCCC(NC(=O)c1ccc(C#N)cc1)C(C)(C)C(=O)N[C@@H](Cc1ccccc1)C(=O)OCC (stereo in doubt; 3-R)	5.1

Tested on: chymotrypsin
Assay: Percentage of intact compound after chymotrypsin cleavage at 37 degree C for 120 min
Assay type: ADME
Details: read-out: Stability
Summary of the method: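 Inhibitor (5 mM stock, diluted 1:100 by volume) incubated with bovine α-chymotrypsin (625 ng/mL solution) for 120 min at 37 °C. Intact compound and cleaved free acid quantified by reverse-phase HPLC (50–75% acetonitrile in 0.1% TFA over 25 min). Result given as percent intact compound relative to the initial amount.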

SMILES	remaining at 2 h [%]
CCCCCC(NC(=O)c1ccc(C#N)cc1)C(C)(C)C(=O)N[C@@H](Cc1ccccc1)C(=O)OCC (stereo not given in full)	3
CCCCCCC(NC(=O)c1ccc(C#N)cc1F)C(C)(C)C(=O)N[C@@H](Cc1ccccc1)C(=O)OCC (stereo not given in full)	6
CCOC(=O)[C@H](Cc1ccccc1)NC(=O)C(C)(C)C(CC)NC(=O)c1ccc(C#N)cc1 (stereo not given in full)	91
CCCC(NC(=O)c1ccc(C#N)cc1)C(C)(C)C(=O)N[C@@H](Cc1ccccc1)C(=O)OCC (stereo not given in full)	11
CCOC(=O)[C@H](Cc1ccccc1)NC(=O)C(C)(C)C(CC(C)C)NC(=O)c1ccc(C#N)cc1 (stereo not given in full)	41
CCCCCCC(NC(=O)c1ccc(C#N)cc1)C(C)(C)C(=O)N[C@@H](Cc1ccccc1)C(=O)OC (stereo not given in full)	98
CCCCCCCC(NC(=O)c1ccc(C#N)cc1)C(C)(C)C(=O)N[C@@H](Cc1ccccc1)C(=O)OCC (stereo not given in full)	< 1
CCCCCCC(NC(=O)c1ccc(C#N)cc1)C(C)(C)C(=O)N[C@@H](Cc1ccccc1)C(=O)OC(C)C (stereo not given in full)	98
CCCCCCCCC(NC(=O)c1ccc(C#N)cc1)C(C)(C)C(=O)N[C@@H](Cc1ccccc1)C(=O)OCC (stereo not given in full)	61
CCCCCCCCCCC(NC(=O)c1ccc(C#N)cc1)C(C)(C)C(=O)N[C@@H](Cc1ccccc1)C(=O)OCC (stereo not given in full)	16
CCCCCCC(NC(=O)c1ccc(C#N)cc1)C(C)(C)C(=O)N[C@@H](Cc1ccccc1)C(=O)OCCC (stereo not given in full)	97
CCOC(=O)[C@H](Cc1ccccc1)NC(=O)C(C)(C)C(NC(=O)c1ccc(C#N)cc1)C(C)C (stereo not given in full)	90
CCCCCCC(NC(=O)c1ccccc1)C(C)(C)C(=O)N[C@@H](Cc1ccccc1)C(=O)OCC (stereo not given in full)	< 1

Target: Chymotrypsin-like elastase family member 1 (Sus scrofa, UniProt P00772)
Assay: Compound was tested by chromogenic assay for the inhibition of serine proteases like Porcine Elastase
Details: not given
Summary of the method: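 Purified porcine pancreatic elastase (type III) with chromogenic substrate N-succinyl-Ala-Ala-Ala-pNA in 50 mM HEPES, pH 7.4, with NaCl. Enzyme and substrate were mixed with a range of inhibitor concentrations and held at 37 °C for 120 min. Activity was read as absorbance at 405 nm. IC50 was taken from dose-inhibition curves, with elastatinal as the reference inhibitor.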

Chymotrypsin-like elastase family member 1, sequence (P00772 whole entry): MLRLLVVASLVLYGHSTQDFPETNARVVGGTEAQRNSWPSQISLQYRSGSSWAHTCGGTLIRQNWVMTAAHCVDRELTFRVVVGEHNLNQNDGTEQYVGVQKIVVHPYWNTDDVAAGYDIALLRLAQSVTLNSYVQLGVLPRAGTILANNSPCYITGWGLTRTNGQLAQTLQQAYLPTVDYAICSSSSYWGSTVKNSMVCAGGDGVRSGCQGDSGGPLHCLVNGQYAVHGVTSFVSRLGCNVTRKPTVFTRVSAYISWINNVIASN

SMILES	IC50 [nM]
CCCCC(NC(=O)c1ccc(C#N)cc1)C(C)(C)C(=O)N[C@@H](Cc1ccccc1)C(=O)OCC (stereo not given in full)	710000
CCCCCCC(NC(=O)c1ccc(C#N)cc1)C(C)(C)C(=O)N[C@@H](Cc1ccccc1)C(=O)OC (stereo not given in full)	4200
CCCCCCC(NC(=O)c1ccc(C#N)cc1)C(C)(C)C(=O)N[C@@H](Cc1ccccc1)C(=O)OC(C)C (stereo not given in full)	200
CCCCCCCCC(NC(=O)c1ccc(C#N)cc1)C(C)(C)C(=O)N[C@@H](Cc1ccccc1)C(=O)OCC (stereo not given in full)	2700
CCCCCCC(NC(=O)c1ccc(C#N)cc1)C(C)(C)C(=O)N[C@@H](Cc1ccccc1)C(=O)OCCC (stereo not given in full)	270
CCCCCCC(NC(=O)c1ccc(C#N)cc1)C(C)(C)C(=O)N[C@@H](Cc1ccccc1)C(=O)OCC (stereo in doubt; 3)	7
CCCCCCC(NC(=O)c1ccc(C#N)cc1)C(C)(C)C(=O)N[C@@H](Cc1ccccc1)C(=O)OCC (stereo in doubt; 3-F)	8.6
CCCCCCC(NC(=O)c1ccc(C#N)cc1)C(C)(C)C(=O)N[C@@H](Cc1ccccc1)C(=O)OCC (stereo in doubt; 3-R)	14

Target: T3, Serine protease 1 (Bos taurus, UniProt P00760)
T3 sequence (P00760 whole entry): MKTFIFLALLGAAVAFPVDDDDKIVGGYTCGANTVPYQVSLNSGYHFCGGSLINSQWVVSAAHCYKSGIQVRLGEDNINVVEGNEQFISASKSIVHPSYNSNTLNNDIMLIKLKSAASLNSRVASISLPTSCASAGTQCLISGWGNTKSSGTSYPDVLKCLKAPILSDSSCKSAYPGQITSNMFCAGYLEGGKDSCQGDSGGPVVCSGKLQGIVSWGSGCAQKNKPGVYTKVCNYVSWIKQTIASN
Assay: Compound was tested by chromogenic assay for the inhibition of serine proteases like Bovine trypsin
Details: not given
Summary of the method: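 Trypsin (1 U/mL; named porcine pancreatic in the methods, bovine in the table footnote) with Bz-L-Arg-pNA (1 mM) in 50 mM HEPES pH 7.4 containing 0.1 mM NaCl, with varied inhibitor concentrations. Incubated 120 min at 37 °C, then A405 read. IC50 from dose-inhibition curves, with leupeptin as control.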

SMILES	IC50 [nM]
CC(C)(C(=O)OC(=O)C(C)(C)C(CCc1ccccc1)NC(=O)c1ccc(C#N)cc1)C(CCc1ccccc1)NC(=O)c1ccc(C#N)cc1 (stereo not given)	300
CCCCCCC(NC(=O)OC(C)(C)C)C(C)(C)C(=O)N[C@@H](Cc1ccccc1)C(=O)OCC (stereo not given in full)	6300
CCCCCCC(NC(=O)c1ccc(C#N)cc1)C(C)(C)C(=O)N[C@@H](Cc1ccccc1)C(=O)OC(C)C (stereo not given in full)	6700
CCCCCCC(NC(=O)c1ccc(C#N)cc1)C(C)(C)C(=O)N[C@@H](Cc1ccccc1)C(=O)OCCC (stereo not given in full)	17000
CCCCCCCCCCCCC(NC(=O)c1ccc(C#N)cc1)C(C)(C)C(=O)N[C@@H](Cc1ccccc1)C(=O)OCC (stereo not given in full)	220000
CCOC(=O)[C@H](Cc1ccccc1)NC(=O)C(C)(C)C(NC(=O)c1ccc(C#N)cc1)C(C)C (stereo not given in full)	60000
CCCCCCC(NC(=O)c1ccccc1)C(C)(C)C(=O)N[C@@H](Cc1ccccc1)C(=O)OCC (stereo not given in full)	560000
CCCCCCC(NC(=O)c1ccc(C#N)cc1)C(C)(C)C(=O)N[C@@H](Cc1ccccc1)C(=O)OCC (stereo in doubt; 3)	540

Target: T4, Chymase (Homo sapiens, UniProt P23946)
T4 sequence (P23946 whole entry): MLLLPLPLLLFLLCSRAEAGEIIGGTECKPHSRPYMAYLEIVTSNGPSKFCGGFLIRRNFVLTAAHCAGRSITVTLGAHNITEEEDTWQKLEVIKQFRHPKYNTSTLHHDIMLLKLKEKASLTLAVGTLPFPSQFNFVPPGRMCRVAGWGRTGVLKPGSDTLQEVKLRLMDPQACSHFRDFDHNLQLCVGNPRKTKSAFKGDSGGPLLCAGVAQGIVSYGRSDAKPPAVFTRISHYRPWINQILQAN
Assay: Compound was tested by chromogenic assay for the inhibition of human Serine protease chymase
Details: not given

SMILES	IC50 [nM]
CCCCC(NC(=O)c1ccc(C#N)cc1)C(C)(C)C(=O)N[C@@H](Cc1ccccc1)C(=O)OCC (stereo not given in full)	510000
CCCCCCC(NC(=O)c1ccc(C#N)cc1)C(C)(C)C(=O)N[C@@H](Cc1ccccc1)C(=O)OC(C)C (stereo not given in full)	150

Target: T2, Chymotrypsinogen A
Assay: Compound was evaluated for inactivation of bovine alpha-Chymotrypsin Kinetic constant(Ki)
Details: not given

SMILES	Ki [nM]
CCCCCCC(NC(=O)c1ccc(C#N)cc1)C(C)(C)C(=O)N[C@@H](Cc1ccccc1)C(=O)OC (stereo not given in full)	12000
CCCCCCC(NC(=O)c1ccc(C#N)cc1)C(C)(C)C(=O)N[C@@H](Cc1ccccc1)C(=O)OC(C)C (stereo not given in full)	70
CCCCCCC(NC(=O)c1ccc(C#N)cc1)C(C)(C)C(=O)N[C@@H](Cc1ccccc1)C(=O)OCCC (stereo not given in full)	340
CCCCCCC(NC(=O)c1ccc(C#N)cc1)C(C)(C)C(=O)N[C@@H](Cc1ccccc1)C(=O)OCC (stereo in doubt; 3)	4.5
